Source: ChEMBL document CHEMBL1126036, “Quinolone antibacterial agents. Synthesis and structure-activity relationships of a series of amino acid prodrugs of racemic and chiral 7-(3-amino-1-pyrrolidinyl)quinolones. Highly soluble quinolone prodrugs with in vivo pseudomonas activity” (J Med Chem, 1992)
≈ marks a conversion by molar mass, not a printed value.

Experiments:
[1] = Solubility (in 0.1 N HCl); format: physicochemical; settings: read-out: S
Outline: (§1)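 Solubility was measured either from HPLC peak areas at equilibrium or by a conventional weight-per-volume method. All solutions were held for 24 h before measurement.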

[2] = Solubility (at pH 4); format: physicochemical; settings: buffer; for solubility: read-out: S; outline: as §1
[3] = Solubility (at pH 7.4); format: physicochemical; settings: buffer, read-out: S; outline: as §1
Escherichia coli [4] = assay: In vitro antibacterial activity against gram negative Escherichia coli Vogel.; format: functional
Enterococcus faecalis = assay: In vitro antibacterial activity against gram positive Enterococcus faecalis MGH-2.; format: functional
Enterobacter cloacae = assay: In vitro antibacterial activity against gram negative Enterobacter cloacae MA 2646.; format: functional
Klebsiella pneumoniae [5] = assay: In vitro antibacterial activity against gram negative Klebsiella pneumoniae MGH-2.; format: functional
Escherichia coli [6] = assay: In vivo potency against acute systemic infection in mouse caused by Escherichia coli Vogel on oral administration by gavage.; format: functional; settings: read-out: PD50
Outline: (§2)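 Acute systemic mouse infection. A single oral dose was given by gavage at the time of challenge. Potency is reported as the median protective dose (PD50, mg/kg), determined by earlier published methods.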

Streptococcus pneumoniae [7] = assay: In vivo potency against acute systemic infection in mouse caused by Streptococcus pneumoniae SV-1 on oral administration by gavage.; format: functional; settings: read-out: PD50; outline: as §2
Streptococcus pneumoniae [8] = assay: In vivo potency against acute systemic infection in mouse caused by Streptococcus pneumoniae SV-1 on subcutaneous injection.; format: functional; settings: sc, read-out: PD50
Outline: (§3)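 Acute systemic mouse infection. A single subcutaneous dose was injected at the time of challenge. Potency is reported as the median protective dose (PD50, mg/kg), determined by earlier published methods.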

Escherichia coli [9] = assay: In vivo potency against acute systemic infection in mouse caused by Escherichia coli vogel on subcutaneous injection.; format: functional; settings: sc, read-out: PD50; outline: as §3
Mus musculus [10] = assay: In vivo potency against acute systemic infection in mouse caused by Pseudomonas aeruginosa UI-18 on oral administration by gavage.; format: functional; settings: read-out: PD50; outline: as §2
Mus musculus [11] = assay: In vivo potency against acute systemic infection in mouse caused by Pseudomonas aeruginosa. UI-18. on subcutaneous injection.; format: functional; settings: sc, read-out: PD50; outline: as §3
Mus musculus [12] = assay: In vivo potency against acute systemic infection in mouse caused by Streptococcus pyogenes C-203 on oral administration by gavage; format: functional; settings: read-out: PD50; outline: as §2
Mus musculus [13] = assay: In vivo potency against acute systemic infection in mouse caused by Streptococcus pyogenes C-203 on subcutaneous injection; format: functional; settings: sc, read-out: PD50; outline: as §3
Pseudomonas aeruginosa = assay: In vitro antibacterial activity against gram negative Pseudomonas aeruginosa UI-18.; format: functional
Providencia rettgeri = assay: In vitro antibacterial activity against gram negative Providencia rettgeri M-1771.; format: functional
Staphylococcus aureus [14] = assay: In vitro antibacterial activity against gram positive Staphylococcus aureus H-228.; format: functional
Streptococcus pyogenes = assay: In vitro antibacterial activity against gram positive Streptococcus pyogenes C-203.; format: functional
Staphylococcus aureus [15] = assay: In vitro antibacterial activity against gram positive Staphylococcus aureus UC76.; format: functional
Streptococcus pneumoniae [16] = assay: In vitro antibacterial activity against gram positive Streptococcus pneumoniae SV-1.; format: functional
[17] = Aqueous solubility; format: physicochemical; settings: read-out: S; outline: as §1
[18] = biological target: DNA gyrase (Escherichia coli) (UniProt P0AES6+P0AES4); assay: In vitro concentration inhibiting DNA gyrase induced cleavage in Escherichia coli H560.; format: functional
Outline: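 DNA gyrase test run as described in earlier work. The value is the drug concentration (µg/mL) needed to cause DNA cleavage.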

Klebsiella pneumoniae [19] = assay: In vitro antibacterial activity against gram negative Klebsiella pneumoniae. MGH-2; format: functional

SMILES | solubility [1] [µg/mL] | MIC (Escherichia coli [4]) [µg/mL] | MIC (Enterococcus faecalis) [µg/mL] | MIC (Enterobacter cloacae) [µg/mL] | ED50 (Escherichia coli [6]) [mg/kg] | ED50 (Streptococcus pneumoniae [7]) [mg/kg] | ED50 (Streptococcus pneumoniae [8]) [mg/kg] | ED50 (Escherichia coli [9]) [mg/kg] | ED50 (Mus musculus [10]) [mg/kg] | ED50 (Mus musculus [12]) [mg/kg] | ED50 (Mus musculus [13]) [mg/kg] | MIC (Pseudomonas aeruginosa) [µg/mL] | MIC (Providencia rettgeri) [µg/mL] | MIC (Staphylococcus aureus [14]) [µg/mL] | MIC (Streptococcus pyogenes) [µg/mL] | MIC (Staphylococcus aureus [15]) [µg/mL] | MIC (Streptococcus pneumoniae [16]) [µg/mL] | solubility ([17]; water (aqueous)) [µg/mL] | solubility [2] [µg/mL] | Cleavage [18] [µg/mL] | other results
NC1CCN(c2nc3c(cc2F)c(=O)c(C(=O)O)cn3-c2ccc(F)cc2F)C1 (stereo unspecified) [TOSUFLOXACIN] | 400 (≈ 989 µM) | 0.013 (≈ 0.0322 µM) | 0.1 (≈ 0.247 µM) | 0.025 (≈ 0.0618 µM) | 1 | 14 | 3 | 0.3 | 6 | 5 | 3 | 0.4 (≈ 0.989 µM) | 0.1 (≈ 0.247 µM) | 0.05 (≈ 0.124 µM) | 0.05 (≈ 0.124 µM) | 0.025 (≈ 0.0618 µM) | 0.025 (≈ 0.0618 µM) | 650 (≈ 1610 µM) | – | – | S [2]: 0.55 mg/mL; solubility [3]: 100 µg/mL (≈ 247 µM); MIC (Klebsiella pneumoniae [5]): 0.05 µg/mL (≈ 0.124 µM); ED50 (Mus musculus [11]): 4 mg/kg
Cl.NC1CCN(c2c(F)cc3c(=O)c(C(=O)O)cn(C4CC4)c3c2F)C1 (stereo unspecified) | 3000 | 0.013 | 0.05 | 0.025 | 1 | 15 | 6 | 0.2 | 7 | 7 | 2 | 0.05 | 0.05 | 0.025 | 0.05 | 0.006 | 0.05 | 15000 | 2400 | 0.1 | solubility [3]: 80 µg/mL; MIC (Klebsiella pneumoniae [5]): 0.025 µg/mL; ED50 (Mus musculus [11]): 3 mg/kg
N[C@H]1CCN(c2nc3c(cc2F)c(=O)c(C(=O)O)cn3C2CC2)C1 | – | 0.006 (≈ 0.0181 µM) | 0.1 (≈ 0.301 µM) | 0.013 (≈ 0.0391 µM) | 0.8 | 19 | 14 | 0.4 | 4 | 19 | 9 | 0.1 (≈ 0.301 µM) | 0.025 (≈ 0.0752 µM) | 0.05 (≈ 0.15 µM) | 0.05 (≈ 0.15 µM) | 0.013 (≈ 0.0391 µM) | 0.05 (≈ 0.15 µM) | – | – | 0.25 | MIC (Klebsiella pneumoniae [19]): 0.013 µg/mL (≈ 0.0391 µM); ED50 (Mus musculus [11]): 2 mg/kg
C[C@H](N)C(=O)NC1CCN(c2nc3c(cc2F)c(=O)c(C(=O)O)cn3C2CC2)C1.Cl.O (stereo partly specified) | > 350000 | 0.4 | 1.6 | 0.2 | 1 | 28 | 10 | 0.6 | 7 | 15 | 7 | 3.1 | 1.6 | 3.1 | 0.4 | 0.8 | 0.8 | > 300000 | > 350000 | 0.75 | MIC (Klebsiella pneumoniae [19]): 0.8 µg/mL; ED50 (Mus musculus [11]): 5 mg/kg; solubility ([17]; pH 7.4 phosphate buffer): 80 µg/mL
Nc1c(F)c(N2CCC(N)C2)c(F)c2c1c(=O)c(C(=O)O)cn2C1CC1 (stereo unspecified) | 100 (≈ 274 µM) | 0.006 (≈ 0.0165 µM) | 0.025 (≈ 0.0686 µM) | 0.006 (≈ 0.0165 µM) | 2 | 20 | 9 | 0.4 | 16 | 24 | 6 | 0.05 (≈ 0.137 µM) | 0.025 (≈ 0.0686 µM) | 0.013 (≈ 0.0357 µM) | 0.025 (≈ 0.0686 µM) | 0.006 (≈ 0.0165 µM) | 0.006 (≈ 0.0165 µM) | 2400 (≈ 6590 µM) | 3200 (≈ 8780 µM) | 0.25 | solubility [3]: 80 µg/mL (≈ 220 µM); MIC (Klebsiella pneumoniae [5]): 0.006 µg/mL (≈ 0.0165 µM); ED50 (Mus musculus [11]): 4 mg/kg
NC(=O)CC[C@H](N)C(=O)NC1CCN(c2nc3c(cc2F)c(=O)c(C(=O)O)cn3C2CC2)C1 (stereo partly specified) | 1400 (≈ 3040 µM) | 6.3 (≈ 13.7 µM) | 6.3 (≈ 13.7 µM) | 6.3 (≈ 13.7 µM) | 4.8 | – | – | 0.4 | – | – | – | > 25 | 25 (≈ 54.3 µM) | 3.1 (≈ 6.73 µM) | 12.5 (≈ 27.1 µM) | 0.8 (≈ 1.74 µM) | 12.5 (≈ 27.1 µM) | 6100 (≈ 13200 µM) | 3100 (≈ 6730 µM) | 5 | MIC (Klebsiella pneumoniae [19]): 12.5 µg/mL (≈ 27.1 µM); solubility ([17]; pH 7.4 phosphate buffer): 50 µg/mL (≈ 109 µM)
C[C@H](N)C(=O)N[C@H]1CCN(c2nc3c(cc2F)c(=O)c(C(=O)O)cn3C2CC2)C1.Cl.O | > 350000 | 0.8 | 1.6 | 0.8 | 1.3 | 25 | 12 | 0.4 | 3 | 22 | 10 | 3.1 | 3.1 | 3.1 | 0.8 | 0.8 | 0.8 | > 350000 | > 350000 | 5 | MIC (Klebsiella pneumoniae [19]): 1.6 µg/mL; ED50 (Mus musculus [11]): 2 mg/kg; solubility ([17]; pH 7.4 phosphate buffer): 20 µg/mL
Cl.NC1CCN(c2cc3c(cc2F)c(=O)c(C(=O)O)cn3C2CC2)C1.O (stereo unspecified) | – | 0.025 | 0.1 | 0.025 | 3 | 43 | 4 | 0.5 | 49 | 97 | 11 | 0.1 | 0.1 | 0.2 | 0.1 | 0.025 | 0.1 | – | – | 0.1 | MIC (Klebsiella pneumoniae [5]): 0.05 µg/mL; ED50 (Mus musculus [11]): 5 mg/kg
Cl.NCC(=O)NC1CCN(c2c(F)c(N)c3c(=O)c(C(=O)O)cn(C4CC4)c3c2F)C1.O (stereo unspecified) | 3500 | 0.2 | 0.4 | 0.2 | 1 | 29 | 16 | 0.4 | – | 36 | 8.1 | 1.6 | 0.4 | 0.4 | 0.2 | 0.1 | 0.4 | 17000 | 69000 | 5 | solubility [3]: 70 µg/mL; MIC (Klebsiella pneumoniae [5]): 0.4 µg/mL
C[C@H](N)C(=O)NC1CCN(c2c(F)cc3c(=O)c(C(=O)O)cn(C4CC4)c3c2F)C1.Cl.O (stereo partly specified) | 7200 | 0.2 | 0.4 | 0.2 | 2 | 13 | 9 | 0.3 | 13 | 12 | 4 | 0.4 | 0.2 | 0.2 | 0.1 | 0.05 | 0.1 | 31000 | 25000 | 1 | solubility [3]: 90 µg/mL; MIC (Klebsiella pneumoniae [5]): 0.2 µg/mL; ED50 (Mus musculus [11]): 2 mg/kg
C[C@@H](N)C(=O)NC1CCN(c2nc3c(cc2F)c(=O)c(C(=O)O)cn3C2CC2)C1.Cl.O (stereo partly specified) | 189000 | 0.8 | 0.2 | 0.8 | 22.5 | > 100 | 3 | 5.1 | – | – | – | 1.6 | 1.6 | 0.4 | 0.013 | 0.05 | 0.25 | > 250000 | 262000 | 2.5 | MIC (Klebsiella pneumoniae [19]): 0.8 µg/mL; solubility ([17]; pH 7.4 phosphate buffer): 60 µg/mL
N[C@@H]1CCN(c2nc3c(cc2F)c(=O)c(C(=O)O)cn3C2CC2)C1 | – | 0.013 (≈ 0.0391 µM) | 0.2 (≈ 0.602 µM) | 0.025 (≈ 0.0752 µM) | 0.5 | 45 | 34 | 0.4 | – | – | – | 0.4 (≈ 1.2 µM) | 0.05 (≈ 0.15 µM) | 0.2 (≈ 0.602 µM) | 0.2 (≈ 0.602 µM) | 0.05 (≈ 0.15 µM) | 0.1 (≈ 0.301 µM) | – | – | 0.5 | MIC (Klebsiella pneumoniae [19]): 0.025 µg/mL (≈ 0.0752 µM)
C[C@H](N)C(=O)NC1CCN(c2cc3c(cc2F)c(=O)c(C(=O)O)cn3C2CC2)C1.Cl.O (stereo partly specified) | > 100000 | 0.4 | 1.6 | 0.8 | 5 | > 100 | 13 | 0.5 | – | > 100 | 5 | 1.6 | 1.6 | 3.1 | 0.4 | 0.4 | 0.4 | > 100000 | > 100000 | 1 | solubility [3]: 270 µg/mL; MIC (Klebsiella pneumoniae [5]): 0.8 µg/mL
C[C@H](N)C(=O)N[C@H]1CCN(c2c(F)c(N)c3c(=O)c(C(=O)O)cn(C4CC4)c3c2F)C1.Cl.O | 2800 | 0.05 | 0.2 | 0.05 | 5 | 17 | 13 | 2.5 | 9.6 | 6.3 | 23 | 1.6 | 0.4 | 0.1 | 0.05 | 0.025 | 0.05 | 18000 | 58000 | 2.5 | solubility [3]: 40 µg/mL; MIC (Klebsiella pneumoniae [5]): 0.2 µg/mL; ED50 (Mus musculus [11]): 4 mg/kg
